Reference: ChEMBL document CHEMBL1154566, “Quadranosides I-V, new triterpene glucosides from the seeds of Combretum quadrangulare” (2000)
The source made the active and inactive calls. The calls are words filed in the database; no cut-off is given here.

Columns and labels:
Type in all cases: functional
Hepatocyte [1] = test: Hepatoprotective activity against mouse hepatocytes assessed as inhibition of D-galactosamine/TNFalpha-induced cell death at 50 uM after 18 hrs by MTT assay
Summary of the method: (§1)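 Primary cultured mouse hepatocytes in Williams' E medium with 10% calf serum, penicillin G, streptomycin, 100 µM dexamethasone and 50 ng/mL insulin, seeded at 10^5 cells/well and preincubated 2 h. The medium was then replaced with fresh medium holding 0.5 mM D-GalN plus test sample.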

Hepatocyte [2] = test: Hepatoprotective activity against mouse hepatocytes assessed as inhibition of D-galactosamine/TNFalpha-induced cell death at 100 uM after 18 hrs by MTT assay; summary of the method: as §1
Hepatocyte [3] = test: Hepatoprotective activity against mouse hepatocytes assessed as inhibition of D-galactosamine/TNFalpha-induced cell death at 200 uM after 18 hrs by MTT assay; summary of the method: as §1
Hepatocyte [4] = test: Hepatoprotective activity against mouse hepatocytes assessed as inhibition of D-galactosamine/TNFalpha-induced cell death at 25 uM after 18 hrs by MTT assay; summary of the method: as §1

CC1(C)CC[C@]2(C(=O)O)CC[C@]3(C)C(=CC[C@@H]4[C@@]5(C)C[C@@H](O)[C@H](O)[C@@](C)(CO)[C@@H]5CC[C@]43C)[C@@H]2[C@@H]1O [ARJUNGENIN]
inhibition at 50 µM (Hepatocyte [1]): 31.8%
inhibition at 100 µM (Hepatocyte [2]): 37%
inhibition at 200 µM (Hepatocyte [3]): 46.2%

CC1=C(C)[C@H]2C3=CC[C@@H]4[C@@]5(C)C[C@@H](O)[C@H](O)[C@@](C)(CO)[C@@H]5CC[C@@]4(C)[C@]3(C)CC[C@@]2(C(=O)O[C@@H]2O[C@H](CO)[C@@H](O)[C@H](O)[C@H]2O)CC1
inhibition at 50 µM (Hepatocyte [1]): 8.3%
inhibition at 100 µM (Hepatocyte [2]): 25%
inhibition at 200 µM (Hepatocyte [3]): 15%

C=C(C)[C@@H]1CC[C@]2(C(=O)O[C@@H]3O[C@H](CO)[C@@H](O)[C@H](O)[C@H]3O)CC[C@]3(C)[C@H](CC[C@@H]4[C@@]5(C)C[C@@H](O)[C@H](O)[C@@](C)(CO)[C@@H]5[C@H](O)C[C@]43C)[C@@H]12 [QUADRANOSIDE II]
inhibition at 25 µM (Hepatocyte [4]): 32%
inhibition at 50 µM (Hepatocyte [1]): 40.9%
inhibition at 100 µM (Hepatocyte [2]): 46.1%
inhibition at 200 µM (Hepatocyte [3]): 83.6%

C[C@@]1(CO)CC[C@]2(C(=O)O[C@@H]3O[C@H](CO)[C@@H](O)[C@H](O)[C@H]3O)CC[C@]3(C)C(=CC[C@@H]4[C@@]5(C)C[C@@H](O)[C@H](O)[C@@](C)(CO)[C@@H]5CC[C@]43C)[C@@H]2C1 [QUADRANOSIDE III]
inhibition at 25 µM (Hepatocyte [4]): 15.1%
inhibition at 50 µM (Hepatocyte [1]): 8%
inhibition at 100 µM (Hepatocyte [2]): 17.8%
inhibition at 200 µM (Hepatocyte [3]): 35.5%

COc1cc(C2Oc3cc([C@H]4Oc5cc(O)cc(O)c5C(=O)[C@@H]4O)ccc3OC2CO)ccc1O (some centres undefined) [SILIBININ]
inhibition at 25 µM (Hepatocyte [4]): 38.1%
inhibition at 50 µM (Hepatocyte [1]): 61.2%
inhibition at 100 µM (Hepatocyte [2]): 96.5%
inhibition at 200 µM (Hepatocyte [3]): 70.8%

Oc1cc(O)c2c(c1)O[C@H](c1ccc(O)c(O)c1)[C@H](O)C2 [(-)-EPICATECHIN]
inhibition at 50 µM (Hepatocyte [1]): 38%
inhibition at 100 µM (Hepatocyte [2]): 58.1%
inhibition at 200 µM (Hepatocyte [3]): 98.9%

CC1(C)CC[C@]2(C(=O)O[C@@H]3O[C@H](CO)[C@@H](O)[C@H](O)[C@H]3O)CC[C@]3(C)C(=CC[C@@H]4[C@@]5(C)C[C@@H](O)[C@H](O)[C@@](C)(CO)[C@@H]5CC[C@]43C)[C@@H]2[C@@H]1O [ARJUNGLUCOSIDE I]
inhibition at 50 µM (Hepatocyte [1]): 10.1%
inhibition at 100 µM (Hepatocyte [2]): 31.5%
inhibition at 200 µM (Hepatocyte [3]): 32.7%

Oc1cc(O)c2c(c1)O[C@H](c1cc(O)c(O)c(O)c1)[C@@H](O)C2 [GALLOCATECHIN]
inhibition at 50 µM (Hepatocyte [1]): 19.7%
inhibition at 100 µM (Hepatocyte [2]): 30.3%
inhibition at 200 µM (Hepatocyte [3]): 33.5%

CC1=C2C3=CC[C@@H]4[C@@]5(C)C[C@@H](O)[C@H](O)[C@@](C)(CO)[C@@H]5[C@H](O)C[C@@]4(C)[C@]3(C)CC[C@@]2(C(=O)O[C@@H]2O[C@H](CO)[C@@H](O)[C@H](O)[C@H]2O)CC[C@H]1C [QUADRANOSIDE V]
inhibition at 25 µM (Hepatocyte [4]): 59.3%
inhibition at 50 µM (Hepatocyte [1]): 67.5%
inhibition at 100 µM (Hepatocyte [2]): 77.7%
inhibition at 200 µM (Hepatocyte [3]): 80.1%

C[C@H]1[C@H](C)CC[C@]2(C(=O)O[C@@H]3O[C@H](CO)[C@@H](O)[C@H](O)[C@H]3O)CC[C@]3(C)C(=CC[C@@H]4[C@@]5(C)C[C@@H](O)[C@H](O)[C@@](C)(CO)[C@@H]5CC[C@]43C)[C@H]12
Activity (Hepatocyte [4]): inactive
Activity (Hepatocyte [1]): inactive
Activity (Hepatocyte [2]): inactive
Activity (Hepatocyte [3]): inactive

C=C(C)[C@@H]1CC[C@]2(C(=O)O[C@@H]3O[C@H](CO)[C@@H](O)[C@H](O)[C@H]3O)CC[C@]3(C)[C@H](CC[C@@H]4[C@@]5(C)C[C@@H](O)[C@H](O)C(C)(C)[C@@H]5[C@H](O)C[C@]43C)[C@@H]12 [QUADRANOSIDE I]
inhibition at 25 µM (Hepatocyte [4]): 6.3%
inhibition at 50 µM (Hepatocyte [1]): 37.6%
inhibition at 100 µM (Hepatocyte [2]): 29.7%
inhibition at 200 µM (Hepatocyte [3]): 71.2%
